Measured values pooled from the literature.
Effect on: metabolic stability
Host: mouse
Matrix: liver microsomes

SMILES	conditions	microsomal CLint
CNCCNC(=O)c1cc(C(C)C)nc2c1cnn2C(C)C		175 µL/min/mg
CC1(C)NC(=O)N(c2ccc3c(c2)OC(F)(F)O3)C1=O		< 7 µL/min/mg
O=C(O)Cc1ccccc1Nc1c(Cl)cccc1Cl		31.2 µL/min/mg
O=c1c2c([nH]c3c(Oc4ccc(OC(F)(F)F)cc4)cccc13)CCCC2	1 µM, pH 7.4	8.33 µL/min/mg
COc1ccc(Cn2cc(CO[C@@H]3O[C@H]4[C@H](OC[C@H]4O)[C@H]3O)nn2)cc1		< 14.4 µL/min/mg
CC(C)(C)OC(=O)N1CCC(Oc2ccc3c(=O)c4c(F)cc(Cl)cc4[nH]c3c2)CC1	1 µM, pH 7.4	12.5 µL/min/mg
CC1(C(F)F)NC(=O)N(c2ccc(F)c(C(F)(F)F)c2)C1=O (stereo not drawn)		< 7 µL/min/mg
CCN(CC)CCOc1ccc2c(=O)c3c([nH]c2c1)CCCC3	1 µM, pH 7.4	17.7 µL/min/mg
Cc1[nH]c(C)c(S(=O)(=O)Nc2ccc(C(F)(F)F)c(Cl)c2)c1C(=O)N(C)C		179 µL/min/mg
Cc1cc(N2C(=O)NC(C)(C)C2=O)cc(C(F)(F)F)n1		19 µL/min/mg
CCCN(CCC)CCNc1ccc2c(=O)c3c([nH]c2c1)CCCC3	1 µM, pH 7.4	81.9 µL/min/mg
CC1(C)NC(=O)N(c2ccc(F)c(Br)c2)C1=O		8 µL/min/mg
CONC(=O)c1cccc2c1cc(C)n2-c1nc2c(c(NCc3ccccc3)n1)CCCN2	1 µM, pH 7.4	619 µL/min/mg
CC(C)c1cc(C(=O)NCCN)c2cnn(C(C)C)c2n1		< 9.6 µL/min/mg
O=C1NC2(CCS(=O)(=O)CC2)C(=O)N1c1ccc(F)c(C(F)(F)F)c1		< 7 µL/min/mg
O=c1c2ccc(Oc3ccc(OC(F)(F)F)cc3)cc2[nH]c2cc(Cl)c(F)cc12	1 µM, pH 7.4	1.84 µL/min/mg
CC(C)n1ncc2c(C(=O)NCC3(C)CNC3)cc(C3CC3)nc21		< 9.6 µL/min/mg
CC1(C)NC(=O)N(c2ccc(F)c(OC(F)(F)F)c2)C1=O		< 7 µL/min/mg
